Assay results taken from ChEMBL document CHEMBL4765243, “Discovery of Novel Bromophenol-Thiosemicarbazone Hybrids as Potent Selective Inhibitors of Poly(ADP-ribose) Polymerase-1 (PARP-1) for Use in Cancer” (J Med Chem, 2019).

Columns and labels:
[1] = molecular target: T1, Poly [ADP-ribose] polymerase 1 (Homo sapiens, UniProt P09874); conditions: dose 100.0 nM, time 30.0 min
Bel-7402 [2] = assay: Antiproliferative activity against human Bel-7402 cells assessed as cell growth inhibition at 20 uM incubated for 48 hrs by MTT assay relative to control; type: functional
[3] = Cytotoxicity against human HL7702 cells assessed as cell growth inhibition at 20 uM incubated for 48 hrs by MTT assay relative to control; type: cell-based; conditions: HL7702 (L02) cells
HepG2 [4] = assay: Antiproliferative activity against human HepG2 cells assessed as cell growth inhibition at 20 uM incubated for 48 hrs by MTT assay relative to control; type: functional
SK-OV-3 [5] = assay: Antiproliferative activity against human SK-OV-3 cells assessed as cell growth inhibition at 20 uM incubated for 48 hrs by MTT assay relative to control; type: functional
Caco-2 [6] = assay: Antiproliferative activity against human Caco-2 cells assessed as cell growth inhibition at 20 uM incubated for 48 hrs by MTT assay relative to control; type: functional
[7] = molecular target: T1, Poly [ADP-ribose] polymerase 1; assay: Inhibition of human recombinant GST-tagged PARP-1 expressed in Escherichia coli assessed as reduction in NAD+-dependent ADP ribosylation incubated for 30 mins in presence and NAD by resazurin dye based fluorescence analysis
[8] = Selectivity index, ratio of IC50 for inhibition of human recombinant N-terminal GST-tagged PARP-2 to IC50 for inhibition of human recombinant GST-tagged PARP-1
[9] = molecular target: Poly [ADP-ribose] polymerase 2 (Homo sapiens, UniProt Q9UGN5); assay: Inhibition of human recombinant N-terminal GST-tagged PARP-2 expressed in Baculovirus infected Sf9 cells assessed as reduction in NAD+-dependent ADP ribosylation using histone mixture (H2A and H2B) as substrate in presence of activated DNA incubated for 30 mins by chemiluminescence assay
Sequence of Poly [ADP-ribose] polymerase 2 (Q9UGN5 whole entry): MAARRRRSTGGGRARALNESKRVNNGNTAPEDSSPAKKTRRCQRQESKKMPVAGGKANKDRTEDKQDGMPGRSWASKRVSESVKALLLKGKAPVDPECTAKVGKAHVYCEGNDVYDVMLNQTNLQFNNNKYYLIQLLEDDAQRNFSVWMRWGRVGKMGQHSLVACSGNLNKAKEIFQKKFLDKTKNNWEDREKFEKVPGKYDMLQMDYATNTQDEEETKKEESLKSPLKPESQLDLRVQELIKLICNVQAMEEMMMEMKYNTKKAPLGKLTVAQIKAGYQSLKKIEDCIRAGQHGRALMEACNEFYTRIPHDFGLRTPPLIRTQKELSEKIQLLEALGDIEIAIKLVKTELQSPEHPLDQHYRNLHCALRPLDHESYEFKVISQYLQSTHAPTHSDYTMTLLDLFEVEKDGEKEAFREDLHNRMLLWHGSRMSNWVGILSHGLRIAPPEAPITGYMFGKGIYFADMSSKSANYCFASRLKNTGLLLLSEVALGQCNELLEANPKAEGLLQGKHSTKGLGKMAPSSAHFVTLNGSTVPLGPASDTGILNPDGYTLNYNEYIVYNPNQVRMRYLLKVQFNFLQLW

L02 = assay: Cytotoxicity against human HL7702 cells assessed as cell growth inhibition incubated for 48 hrs by MTT assay; type: cell-based; conditions: L02, 48 h
In short: (§1)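 Cells seeded in 96-well plates and exposed to compounds for 48 h; viability read by MTT. Each experiment repeated three times. SK-OV-3 grown in McCOY's 5A, Bel-7402 and HL-7702 in RPMI-1640, HepG2 in DMEM, Caco-2 in MEM.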

Caco-2 [10] = assay: Antiproliferative activity against human Caco-2 cells assessed as cell growth inhibition incubated for 48 hrs by MTT assay; type: functional, cell-based; conditions: Caco-2, 48 h
In short: as §1

HepG2 [11] = assay: Antiproliferative activity against human HepG2 cells assessed as cell growth inhibition incubated for 48 hrs by MTT assay; type: functional, cell-based; conditions: HepG2, 48 h
In short: as §1

Bel-7402 [12] = assay: Antiproliferative activity against human Bel-7402 cells assessed as cell growth inhibition incubated for 48 hrs by MTT assay; type: functional, cell-based; conditions: Bel-7402, 48 h
In short: as §1

SK-OV-3 [13] = assay: Antiproliferative activity against human SK-OV-3 cells assessed as cell growth inhibition incubated for 48 hrs by MTT assay; type: functional, cell-based; conditions: SK-OV-3, 48 h
In short: as §1

T1 sequence (P09874 whole entry): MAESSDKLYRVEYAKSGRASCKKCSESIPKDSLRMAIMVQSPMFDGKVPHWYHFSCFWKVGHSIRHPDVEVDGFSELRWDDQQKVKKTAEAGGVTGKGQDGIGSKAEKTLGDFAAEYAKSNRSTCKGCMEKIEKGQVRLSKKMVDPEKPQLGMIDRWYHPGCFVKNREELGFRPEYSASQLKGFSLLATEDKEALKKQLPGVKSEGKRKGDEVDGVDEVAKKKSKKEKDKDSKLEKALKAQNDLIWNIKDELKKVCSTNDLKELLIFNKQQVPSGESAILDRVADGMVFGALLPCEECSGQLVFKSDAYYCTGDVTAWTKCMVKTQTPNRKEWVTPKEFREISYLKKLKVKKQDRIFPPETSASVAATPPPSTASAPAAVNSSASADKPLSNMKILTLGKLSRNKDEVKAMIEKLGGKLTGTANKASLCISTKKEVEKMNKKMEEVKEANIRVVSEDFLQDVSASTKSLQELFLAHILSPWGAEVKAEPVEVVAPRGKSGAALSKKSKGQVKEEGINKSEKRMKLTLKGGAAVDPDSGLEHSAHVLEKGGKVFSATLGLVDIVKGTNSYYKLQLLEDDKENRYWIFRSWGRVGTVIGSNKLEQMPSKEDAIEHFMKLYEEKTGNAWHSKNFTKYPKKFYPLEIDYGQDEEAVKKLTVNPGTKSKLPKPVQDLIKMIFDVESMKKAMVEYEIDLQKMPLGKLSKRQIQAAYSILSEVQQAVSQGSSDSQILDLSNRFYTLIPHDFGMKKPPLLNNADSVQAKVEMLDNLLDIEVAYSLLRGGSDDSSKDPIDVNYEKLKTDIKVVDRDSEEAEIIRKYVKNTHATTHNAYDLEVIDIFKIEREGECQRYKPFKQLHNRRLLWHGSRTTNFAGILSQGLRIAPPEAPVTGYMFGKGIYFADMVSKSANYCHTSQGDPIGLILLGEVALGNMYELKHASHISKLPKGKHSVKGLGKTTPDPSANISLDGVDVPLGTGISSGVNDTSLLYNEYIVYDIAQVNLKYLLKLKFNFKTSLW

Row | Structure (SMILES) | inhibition [1] [%] | inhibition at 20 µM (Bel-7402 [2]) [%] | inhibition at 48 h, 20 µM [3] [%] | inhibition at 20 µM (HepG2 [4]) [%] | inhibition at 20 µM (SK-OV-3 [5]) [%] | inhibition at 20 µM (Caco-2 [6]) [%] | IC50 [7] [µM] | Ratio IC50 [8] | IC50 [9] [µM] | IC50 (L02) [µM] | IC50 (Caco-2 [10]) [µM] | IC50 (HepG2 [11]) [µM] | IC50 (Bel-7402 [12]) [µM] | IC50 (SK-OV-3 [13]) [µM]
1 | COc1ccc(/C=N/NC(N)=S)cc1O | 28.1 |  |  |  |  |  |  |  |  |  |  |  |  | 
2 | NC(=S)N/N=C/c1cc(O)c(O)c(Br)c1 | 30.2 | < 0 | 54.8 | < 0 | < 0 | 47.9 |  |  |  |  |  |  |  | 
3 | COc1cc(/C=N/NC(N)=S)cc(Br)c1O | 42.9 | 32.3 | < 0 | 29.6 | 21.6 | 35.6 |  |  |  |  |  |  |  | 
4 | COc1ccc(/C=N/NC(=S)Nc2ccccc2)c(Br)c1O | 42.9 | 36.4 | 46.9 | 65.6 | 62.1 | 82.4 |  |  |  |  |  |  |  | 
5 | COc1cc(/C=N/NC(=S)Nc2cccc(C(F)(F)F)c2)c(Br)c(Br)c1OC | 23 | 12.7 | 71.1 | 43.2 | < 0 | 6.4 |  |  |  |  |  |  |  | 
6 | COc1cc(/C=N/NC(N)=S)c(Br)c(Br)c1O | 61 | 44.8 | < 0 | 50.8 | 28 | 24.9 | 0.254 | > 3.94 | > 1 |  |  |  |  | 
7 | COc1cc(/C=N/NC(=S)Nc2ccc(Cl)cc2)cc(Br)c1OC | 32.2 | 55.7 | 42.9 | 46.6 | 41.5 | 55.4 |  |  |  |  |  |  |  | 
8 | COc1cc(/C=N/NC(=S)Nc2ccc(Cl)cc2)c(Br)c(Br)c1OC | 38.2 | 51.5 | 85.5 | 62.7 | 81.2 | 44.8 |  |  |  | 3.5 | 10.1 | 13.4 | 13.9 | 15.3
9 | COc1ccc(/C=N/NC(N)=S)c(Br)c1O | 34.8 | 21.4 | 31.8 | 38.5 | 9.92 | 9.01 |  |  |  |  |  |  |  | 
10 | CCOC(=O)c1ccc(NC(=S)N/N=C/c2cc(Br)c(OC)c(OC)c2)cc1 | 43.7 | 39.4 | 84 | 59.3 | 60.4 | 55.5 |  |  |  | 8.8 | 13.7 | 8.55 | 9.87 | 13.7
11 | Oc1ccc(/C=N/NC(=S)Nc2ccccc2)cc1O | 40.7 | 38.8 | 76.4 | < 0 | < 0 | 78.2 |  |  |  |  |  |  |  | 
12 | Oc1cc(/C=N/NC(=S)Nc2ccccc2)c(Br)c(Br)c1O | 45.9 | 73.1 | 94.5 | 72.9 | 54.6 | 76.4 |  |  |  | 5.65 | 9.34 | 7.08 | 12.3 | 5.12
13 | COc1cc(Br)c(/C=N/NC(=S)Nc2ccccc2)cc1OC | 37 | 19.3 | 78.7 | 67 | 41.3 | 25.7 |  |  |  |  |  |  |  | 
14 | CNC(=S)N/N=C/c1cc(Br)c(OC)c(OC)c1 | 44.1 | 29.6 | 44.3 | 57.2 | 32.9 | 43.8 |  |  |  |  |  |  |  | 
15 | COc1cc(/C=N/NC(=S)Nc2ccccc2)ccc1O | 20.6 | 41 | 9.28 | 58.4 | 45.3 | 75.1 |  |  |  |  |  |  |  | 
16 | COc1cc(/C=N/NC(N)=S)ccc1O | 28 |  |  |  |  |  |  |  |  |  |  |  |  | 

Row | Structure (SMILES) | inhibition [1] [%] | inhibition at 20 µM (Bel-7402 [2]) [%] | inhibition at 48 h, 20 µM [3] [%] | inhibition at 20 µM (HepG2 [4]) [%] | inhibition at 20 µM (SK-OV-3 [5]) [%] | inhibition at 20 µM (Caco-2 [6]) [%] | IC50 [7] [µM] | Ratio IC50 [8] | IC50 [9] [µM] | IC50 (L02) [µM] | IC50 (Caco-2 [10]) [µM] | IC50 (HepG2 [11]) [µM] | IC50 (Bel-7402 [12]) [µM] | IC50 (SK-OV-3 [13]) [µM]
17 | COc1cc(/C=N/NC(=S)NCCCN2CCOCC2)cc(Br)c1OC | 33 | 39.4 | 24.7 | 35.2 | 37.7 | 36.9 |  |  |  |  |  |  |  | 
18 | CNC(=S)N/N=C/c1cc(OC)c(OC)c(Br)c1Br | 32.2 | 3.9 | 63.4 | 38.9 | 18.3 | < 0 |  |  |  |  |  |  |  | 
19 | COc1cc(Br)c(/C=N/NC(N)=S)cc1OC | 42.6 | 18.3 | 42.5 | 37.6 | 20.8 | 8.65 |  |  |  |  |  |  |  | 
20 | NC(=S)N/N=C/c1cc(O)c(O)c(Br)c1Br | 37.1 | 69.3 | 82.9 | 65.8 | 60.7 | 53.6 |  |  |  | 13.5 | 16.4 | 16 | 19.6 | 19.2
21 | Oc1cc(/C=N/NC(=S)Nc2ccccc2)cc(Br)c1O | 28 | 63.5 | 86.4 | 67.9 | 76.2 | 72 |  |  |  | 13.4 | 22.7 | 9.29 | 13.1 | 14
22 | COc1cc(/C=N/NC(=S)Nc2ccccc2)cc(Br)c1O | 35.5 | 25.3 | 40.7 | 62 | 56 | 62.9 |  |  |  |  |  |  |  | 
23 | COc1cc(/C=N/NC(=S)Nc2ccccc2)cc(Br)c1OC | 18.2 | 75.2 | 72.1 | 40 | 55.5 | 67.1 |  |  |  |  |  |  |  | 
24 | COc1cc(/C=N/NC(=S)Nc2ccccc2)c(Br)c(Br)c1O | 12.5 | 39.5 | 27.8 | 57.1 | 65.5 | 34.9 |  |  |  |  |  |  |  | 
25 | COc1cc(/C=N/NC(=S)Nc2cccc(C(F)(F)F)c2)cc(Br)c1OC | 38.3 | 26 | 58.6 | 36.4 | 63.3 | 21 |  |  |  |  |  |  |  | 
26 | COc1ccc(/C=N/NC(=S)Nc2ccccc2)cc1O | 37.5 | 32.2 | 41.4 | 38 | 41.4 | 71.4 |  |  |  |  |  |  |  | 
27 | COc1cc(/C=N/NC(=S)Nc2ccc(Oc3ccccc3)cc2)cc(Br)c1OC | 27.7 | 33.8 | 75.9 | < 0 | 32.3 | 76.3 |  |  |  |  |  |  |  | 
28 | COc1cc(/C=N/NC(=S)Nc2ccc(F)cc2)c(Br)c(Br)c1OC | 46.6 | 54.6 | 85.1 | 60.5 | 66.3 | 24.5 |  |  |  |  |  |  |  | 
29 | COc1cc(/C=N/NC(=S)Nc2ccccc2)c(Br)c(Br)c1OC | 43.8 | 50.3 | 86.4 | 54.6 | 90.4 | 14.2 |  |  |  | 22.6 | 9.97 | 25.7 | 30.2 | 9.25
30 | COc1cc(/C=N/NC(=S)Nc2ccc(Oc3ccccc3)cc2)c(Br)c(Br)c1OC | 23.7 | < 0 | < 0 | < 0 | 15 | < 0 |  |  |  |  |  |  |  | 
31 | COc1cc(/C=N/NC(=S)Nc2ccc(F)cc2)cc(Br)c1OC | 38.1 | 48.2 | 68.6 | 32.3 | 42.4 | 49.1 |  |  |  |  |  |  |  | 
32 | COc1cc(/C=N/NC(N)=S)cc(Br)c1OC | 23.2 | 17.6 | 2.11 | 61.1 | < 0 | 18.9 |  |  |  |  |  |  |  | 
